Experiments:
[1] = test system: Mus musculus; assay: Toxicity in collagen-induced B10.RIII mouse arthritis model assessed as change in body fat at 30 mg/kg, po qd for 35 days relative to 30% cremophor-treated control; type: organism-based; set-up: dose 30 mg/kg, route oral; settings: in vivo, 840 h
Procedure, shortened: (§1)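 Female B10.RIII mice were immunized with porcine type II collagen in complete Freund's adjuvant, enrolled at arthritis onset (10/group), and dosed orally once daily for five weeks in 30% cremophor vehicle. Four paws were scored 1–4 (max 16), as AUC. Serum biomarkers were taken at day 35. Femur cortical thickness was measured by microCT in non-immunized, age-matched mice dosed identically.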

[2] = test system: Mus musculus; assay: Toxicity in collagen-induced B10.RIII mouse arthritis model assessed as change in femur cortical thickness at 30 mg/kg, po qd for 35 days relative to 1% methylcellulose-treated control; type: organism-based; set-up: dose 30 mg/kg, route oral; settings: in vivo, 840 h
Procedure, shortened: (§2)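 Female B10.RIII mice were immunized at 12–15 weeks with porcine type II collagen emulsified in complete Freund's adjuvant (100 μg intradermal, tail base). Animals were enrolled at first arthritis signs, 10 per group, and dosed orally once daily for five weeks in 1% methylcellulose. Paws were scored 1–4 each (max 16), with AUC taken. Serum was collected at day 35. Femur cortical thickness was measured by microCT in non-immunized, age-matched mice given the same dosing.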

[3] = test system: Mus musculus; assay: Toxicity in collagen-induced B10.RIII mouse arthritis model assessed as change in femur cortical thickness at 30 mg/kg, po qd for 35 days relative to 30% cremophor-treated control; type: organism-based; set-up: dose 30 mg/kg, route oral; settings: in vivo, 840 h; procedure, shortened: as §1
[4] = test system: Mus musculus; assay: Toxicity in collagen-induced B10.RIII mouse arthritis model assessed as change in insulin level at 30 mg/kg, po qd for 35 days relative to 30% cremophor-treated control; type: organism-based; set-up: dose 30 mg/kg, route oral; settings: in vivo, 840 h; procedure, shortened: as §1
[5] = test system: Mus musculus; assay: Toxicity in collagen-induced B10.RIII mouse arthritis model assessed as change in triglyceride level at 30 mg/kg, po qd for 35 days relative to 1% methylcellulose-treated control; type: organism-based; set-up: dose 30 mg/kg, route oral; settings: in vivo, 840 h; procedure, shortened: as §2
[6] = test system: Mus musculus; assay: Toxicity in collagen-induced B10.RIII mouse arthritis model assessed as change in free fatty acid level at 30 mg/kg, po qd for 35 days relative to 1% methylcellulose-treated control; type: organism-based; set-up: dose 30 mg/kg, route oral; settings: in vivo, 840 h; procedure, shortened: as §2
[7] = test system: Mus musculus; assay: Toxicity in collagen-induced B10.RIII mouse arthritis model assessed as change in free fatty acid level at 30 mg/kg, po qd for 35 days relative to 30% cremophor-treated control; type: organism-based; set-up: dose 30 mg/kg, route oral; settings: in vivo, 840 h; procedure, shortened: as §1
[8] = test system: Mus musculus; assay: Toxicity in collagen-induced B10.RIII mouse arthritis model assessed as change in femur cortical thickness at 3 mg/kg, po qd for 35 days relative to 30% cremophor-treated control; type: organism-based; set-up: dose 3 mg/kg, route oral; settings: in vivo, 840 h; procedure, shortened: as §1
[9] = test system: Mus musculus; assay: Toxicity in collagen-induced B10.RIII mouse arthritis model assessed as change in AUC at 30 mg/kg, po qd for 35 days relative to 1% methylcellulose-treated control; type: organism-based; set-up: dose 30 mg/kg, route oral; settings: in vivo, 840 h; procedure, shortened: as §2
[10] = test system: Mus musculus; assay: Toxicity in collagen-induced B10.RIII mouse arthritis model assessed as change in insulin level at 3 mg/kg, po qd for 35 days relative to 30% cremophor-treated control; type: organism-based; set-up: dose 3 mg/kg, route oral; settings: in vivo, 840 h; procedure, shortened: as §1
[11] = test system: Mus musculus; assay: Toxicity in collagen-induced B10.RIII mouse arthritis model assessed as change in body fat at 30 mg/kg, po qd for 35 days relative to 1% methylcellulose-treated control; type: organism-based; set-up: dose 30 mg/kg, route oral; settings: in vivo, 840 h; procedure, shortened: as §2
[12] = test system: Mus musculus; assay: Toxicity in collagen-induced B10.RIII mouse arthritis model assessed as change in insulin level at 3 mg/kg, po qd for 35 days relative to 1% methylcellulose-treated control; type: organism-based; set-up: dose 3 mg/kg, route oral; settings: in vivo, 840 h; procedure, shortened: as §2
[13] = test system: Mus musculus; assay: Toxicity in collagen-induced B10.RIII mouse arthritis model assessed as change in AUC at 3 mg/kg, po qd for 35 days relative to 1% methylcellulose-treated control; type: organism-based; set-up: dose 3 mg/kg, route oral; settings: in vivo, 840 h; procedure, shortened: as §2
[14] = test system: Mus musculus; assay: Toxicity in collagen-induced B10.RIII mouse arthritis model assessed as change in AUC at 3 mg/kg, po qd for 35 days relative to 30% cremophor-treated control; type: organism-based; set-up: dose 3 mg/kg, route oral; settings: in vivo, 840 h; procedure, shortened: as §1
[15] = test system: Mus musculus; assay: Toxicity in collagen-induced B10.RIII mouse arthritis model assessed as change in body fat at 3 mg/kg, po qd for 35 days relative to 30% cremophor-treated control; type: organism-based; set-up: dose 3 mg/kg, route oral; settings: in vivo, 840 h; procedure, shortened: as §1
[16] = test system: Mus musculus; assay: Toxicity in collagen-induced B10.RIII mouse arthritis model assessed as change in free fatty acid level at 3 mg/kg, po qd for 35 days relative to 1% methylcellulose-treated control; type: organism-based; set-up: dose 3 mg/kg, route oral; settings: in vivo, 840 h; procedure, shortened: as §2
[17] = test system: Mus musculus; assay: Toxicity in collagen-induced B10.RIII mouse arthritis model assessed as change in free fatty acid level at 3 mg/kg, po qd for 35 days relative to 30% cremophor-treated control; type: organism-based; set-up: dose 3 mg/kg, route oral; settings: in vivo, 840 h; procedure, shortened: as §1
[18] = test system: Mus musculus; assay: Toxicity in collagen-induced B10.RIII mouse arthritis model assessed as change in insulin level at 30 mg/kg, po qd for 35 days relative to 1% methylcellulose-treated control; type: organism-based; set-up: dose 30 mg/kg, route oral; settings: in vivo, 840 h; procedure, shortened: as §2
[19] = test system: Mus musculus; assay: Toxicity in collagen-induced B10.RIII mouse arthritis model assessed as change in AUC at 30 mg/kg, po qd for 35 days relative to 30% cremophor-treated control; type: organism-based; set-up: dose 30 mg/kg, route oral; settings: in vivo, 840 h; procedure, shortened: as §1
[20] = molecular target: T1, Glucocorticoid receptor (Homo sapiens) (UniProt P04150); assay: Agonist activity at glucocorticoid receptor in human […] cells assessed as suppression of vitamin D-induced osteocalcin production at 2 uM after 48 hrs by Gla-type osteocalcin ELISA relative to dexomethasone; type: cell-based
T1 sequence (whole entry): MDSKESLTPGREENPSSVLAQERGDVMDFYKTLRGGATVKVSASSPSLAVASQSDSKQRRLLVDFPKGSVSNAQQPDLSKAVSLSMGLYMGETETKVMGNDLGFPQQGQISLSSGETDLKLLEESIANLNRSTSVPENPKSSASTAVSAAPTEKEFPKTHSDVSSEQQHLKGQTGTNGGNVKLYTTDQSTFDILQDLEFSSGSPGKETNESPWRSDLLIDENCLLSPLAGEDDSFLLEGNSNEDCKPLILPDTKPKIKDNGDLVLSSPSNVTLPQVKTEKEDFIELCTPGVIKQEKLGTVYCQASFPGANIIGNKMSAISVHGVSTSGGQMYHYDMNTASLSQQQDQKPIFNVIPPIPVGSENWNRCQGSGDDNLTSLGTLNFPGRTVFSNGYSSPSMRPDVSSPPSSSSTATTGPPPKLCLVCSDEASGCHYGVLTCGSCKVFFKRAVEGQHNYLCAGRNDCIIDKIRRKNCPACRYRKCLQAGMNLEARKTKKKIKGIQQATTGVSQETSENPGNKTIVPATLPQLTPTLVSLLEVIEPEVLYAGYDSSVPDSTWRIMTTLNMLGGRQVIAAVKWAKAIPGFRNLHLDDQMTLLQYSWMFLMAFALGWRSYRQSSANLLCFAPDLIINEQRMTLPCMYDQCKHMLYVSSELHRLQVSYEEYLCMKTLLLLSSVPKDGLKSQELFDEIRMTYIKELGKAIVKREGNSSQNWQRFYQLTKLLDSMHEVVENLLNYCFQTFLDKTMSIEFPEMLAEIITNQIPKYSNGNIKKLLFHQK
Procedure, shortened: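 MG-63 human osteosarcoma cells plated at 20000/well in DMEM/F-12 with 1% charcoal-filtered FBS and 10 μg/mL vitamin C. Medium refreshed next day, then vitamin D (10 nM final) added with compound (2 × 10−6 to 10−10 M), duplicates. Incubated 48 h at 37 °C; supernatant osteocalcin measured by Gla-type ELISA. Vitamin D-only wells = 100%. Max efficacy at 2 μM is relative to dexamethasone (100%).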

[21] = test system: Mus musculus; assay: Toxicity in collagen-induced B10.RIII mouse arthritis model assessed as change in body fat at 3 mg/kg, po qd for 35 days relative to 1% methylcellulose-treated control; type: organism-based; set-up: dose 3 mg/kg, route oral; settings: in vivo, 840 h; procedure, shortened: as §2
[22] = test system: Mus musculus; assay: Toxicity in collagen-induced B10.RIII mouse arthritis model assessed as change in triglyceride level at 3 mg/kg, po qd for 35 days relative to 1% methylcellulose-treated control; type: organism-based; set-up: dose 3 mg/kg, route oral; settings: in vivo, 840 h; procedure, shortened: as §2
[23] = test system: Mus musculus; assay: Toxicity in collagen-induced B10.RIII mouse arthritis model assessed as change in femur cortical thickness at 3 mg/kg, po qd for 35 days relative to 1% methylcellulose-treated control; type: organism-based; set-up: dose 3 mg/kg, route oral; settings: in vivo, 840 h; procedure, shortened: as §2

Emax [20]: 78%
Compound: C[C@]12C=CC(=O)C=C1CC[C@@H]1[C@@H]2[C@@H](O)C[C@@]2(C)[C@H]1CC[C@]2(O)C(=O)CO [PREDNISOLONE]
Activity [1]: 71% | Activity [2]: -18% | Activity [3]: -22% | Activity [4]: 703% | Activity [5]: 226% | Activity [6]: 44% | Activity [7]: 54% | Activity [8]: -13% | Activity [9]: -78% | Activity [10]: 36% | Activity [11]: 68% | Activity [12]: 62% | Activity [13]: -43% | Activity [14]: -55% | Activity [15]: 30% | Activity [16]: 39% | Activity [17]: 30% | Activity [18]: 103% | Activity [19]: -90% | Activity [21]: 48% | Activity [22]: 21% | Activity [23]: -9%

— ChEMBL document CHEMBL3124926, “Identification of highly efficacious glucocorticoid receptor agonists with a potential for reduced clinical bone side effects” (J Med Chem, 2014)
